Results published in ChEMBL document CHEMBL4393705, “New chalcone-sulfonamide hybrids exhibiting anticancer and antituberculosis activity” (Eur J Med Chem, 2019).

How the values were obtained:
[1] = system: BT-549; assay: Anticancer activity against human BT549 cells assessed as cell growth inhibition measured after 48 hrs by SRB assay; type: functional; conditions: BT-549, 48 h
Method in brief: (§1)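 NCI-60 five-dose screen at 100, 10, 1.0, 0.1 and 0.01 µM final. Cells in RPMI-1640 with 5% FBS and 2 mM glutamine were seeded 24 h ahead at 37°C, 5% CO2. Compound exposure was 48 h, followed by TCA fixation and SRB staining, read at 515 nm. GI50 is the concentration giving 50% lower net protein increase than control, using time-zero plates.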

[2] = system: SF-268; assay: Anticancer activity against human SF268 cells assessed as cell growth inhibition measured after 48 hrs by SRB assay; type: functional; conditions: SF-268, 48 h; method in brief: as §1
[3] = system: NCI-H226; assay: Anticancer activity against human NCI-H226 cells assessed as cell growth inhibition measured after 48 hrs by SRB assay; type: functional; conditions: NCI-H226, 48 h; for CC50: read-out: LC50 (the source's name); method in brief: as §1
[4] = system: SR; assay: Anticancer activity against human SR cells assessed as cell growth inhibition measured after 48 hrs by SRB assay; type: functional
Method in brief: (§2)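 NCI 60-cell screen, five-dose mode at 100, 10, 1.0, 0.1 and 0.01 µM. Cells grown in RPMI-1640 with 5% FBS and 2 mM L-glutamine, seeded and held 24 h at 37°C, 5% CO2, then exposed for 48 h. Fixed with cold TCA (10% final), stained with 0.4% SRB and read at 515 nm. Time-zero plates were used. GI50 is the concentration giving 50% lower net protein increase than control.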

[5] = system: OVCAR-8; assay: Anticancer activity against human OVCAR8 cells assessed as cell growth inhibition measured after 48 hrs by SRB assay; type: functional; conditions: OVCAR-8, 48 h; method in brief: as §1
[6] = system: A549; assay: Anticancer activity against human A549 cells assessed as cell growth inhibition measured after 48 hrs by SRB assay; type: functional; conditions: A549, 48 h; method in brief: as §1
[7] = Selectivity index, ratio of LC50 for mouse 3T3 cells to MIC for Mycobacterium tuberculosis H37Rv ATCC27294; type: toxicity; conditions: read-out: Selectivity Index
[8] = system: HL-60; assay: Anticancer activity against human HL60 cells assessed as cell growth inhibition measured after 48 hrs by SRB assay; type: functional; conditions: HL-60, 48 h; for CC50: read-out: LC50 (the source's name); method in brief: as §1
[9] = system: DU-145; assay: Anticancer activity against human DU145 cells assessed as cell growth inhibition measured after 48 hrs by SRB assay; type: functional; conditions: DU-145, 48 h; method in brief: as §1
[10] = system: RXF 393; assay: Anticancer activity against human RXF393 cells assessed as cell growth inhibition measured after 48 hrs by SRB assay; type: functional; conditions: RXF 393, 48 h; method in brief: as §1
[11] = system: PC-3; assay: Anticancer activity against human PC3 cells assessed as cell growth inhibition measured after 48 hrs by SRB assay; type: functional; conditions: PC-3, 48 h; method in brief: as §1
[12] = system: KM12; assay: Anticancer activity against human KM12 cells assessed as cell growth inhibition measured after 48 hrs by SRB assay; type: functional; conditions: KM12, 48 h; method in brief: as §1
[13] = system: UACC-62; assay: Anticancer activity against human UACC62 cells assessed as cell growth inhibition measured after 48 hrs by SRB assay; type: functional; conditions: UACC-62, 48 h; for CC50: read-out: LC50 (the source's name); method in brief: as §2
[14] = system: OVCAR-3; assay: Anticancer activity against human OVCAR3 cells assessed as cell growth inhibition measured after 48 hrs by SRB assay; type: functional; conditions: OVCAR-3, 48 h; method in brief: as §1
[15] = system: HOP-62; assay: Anticancer activity against human HOP62 cells assessed as cell growth inhibition measured after 48 hrs by SRB assay; type: functional; conditions: HOP-62, 48 h; method in brief: as §1
[16] = system: NCI/ADR-RES; assay: Anticancer activity against human NCI/ADR-RES cells assessed as cell growth inhibition measured after 48 hrs by SRB assay; type: functional; method in brief: as §1
[17] = system: U-251; assay: Anticancer activity against human U251 cells assessed as cell growth inhibition measured after 48 hrs by SRB assay; type: functional; conditions: U-251, 48 h; method in brief: as §2
[18] = system: NIH3T3; assay: Cytotoxicity against mouse 3T3 cells assessed as cell viability measured after 48 hrs by MTT assay; type: cell-based; conditions: nih3t3, 48 h
Method in brief: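 3T3 fibroblasts in DMEM with 10% FBS and penicillin-streptomycin, seeded at 10^4 cells/well 24 h prior. Exposed 48 h to two-fold serial dilutions from a 100 mg/mL DMSO stock. MTT (5 mg/mL in PBS) added for 1.5 h, formazan dissolved in DMSO, read at 530 nm. Duplicate runs on different days. Value interpolated between DMSO (100%) and cycloheximide (0%) controls.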

[19] = system: NCI-H322M; assay: Anticancer activity against human NCI-H322M cells assessed as cell growth inhibition measured after 48 hrs by SRB assay; type: functional; method in brief: as §1
[20] = system: T47D; assay: Anticancer activity against human T47D cells assessed as cell growth inhibition measured after 48 hrs by SRB assay; type: functional; method in brief: as §2
[21] = system: CCRF-CEM; assay: Anticancer activity against human CCRF-CEM cells assessed as cell growth inhibition measured after 48 hrs by SRB assay; type: functional; method in brief: as §1
[22] = system: RPMI-8226; assay: Anticancer activity against human RPMI8226 cells assessed as cell growth inhibition measured after 48 hrs by SRB assay; type: functional; conditions: RPMI-8226, 48 h; for CC50: read-out: LC50 (the source's name); method in brief: as §1
[23] = system: NCI-H23; assay: Anticancer activity against human NCI-H23 cells assessed as cell growth inhibition measured after 48 hrs by SRB assay; type: functional; conditions: NCI-H23, 48 h; method in brief: as §1
[24] = system: HOP-92; assay: Anticancer activity against human HOP92 cells assessed as cell growth inhibition measured after 48 hrs by SRB assay; type: functional; conditions: HOP-92, 48 h; method in brief: as §1
[25] = system: M14; assay: Anticancer activity against human M14 cells assessed as cell growth inhibition measured after 48 hrs by SRB assay; type: functional; conditions: M14, 48 h; for CC50: read-out: LC50 (the source's name); method in brief: as §1
[26] = system: IGROV-1; assay: Anticancer activity against human IGROV1 cells assessed as cell growth inhibition measured after 48 hrs by SRB assay; type: functional; conditions: IGROV-1, 48 h; method in brief: as §1
[27] = system: HCC 2998; assay: Anticancer activity against human HCC2998 cells assessed as cell growth inhibition measured after 48 hrs by SRB assay; type: functional; conditions: HCC 2998, 48 h; method in brief: as §1
[28] = system: MCF7; assay: Anticancer activity against human MCF7 cells assessed as cell growth inhibition measured after 48 hrs by SRB assay; type: functional; conditions: MCF7, 48 h; method in brief: as §1
[29] = system: NCI-H460; assay: Anticancer activity against human NCI-H460 cells assessed as cell growth inhibition measured after 48 hrs by SRB assay; type: functional; conditions: NCI-H460, 48 h; method in brief: as §1
[30] = system: OVCAR-5; assay: Anticancer activity against human OVCAR5 cells assessed as cell growth inhibition measured after 48 hrs by SRB assay; type: functional; conditions: OVCAR-5, 48 h; for CC50: read-out: LC50 (the source's name); method in brief: as §1

## COc1ccc(C(=O)/C=C/c2ccc(Cl)cc2)cc1S(N)(=O)=O
[1]
  GI50: 2.29 µM
  LC50: 27.3 µM
[2]
  GI50: 3.13 µM
  LC50 (concentration giving 50% net cell kill): 38.3 µM
[3]
  GI50: 3.66 µM
  CC50: 95.7 µM
[4]
  GI50: 0.86 µM
  LC50 (concentration giving 50% net cell kill): > 100 µM
[5]
  GI50: 3.55 µM
  LC50 (concentration giving 50% net cell kill): 32.6 µM
[6]
  GI50: 2.69 µM
  LC50 (concentration killing 50% of cells): 30.8 µM
[7]
  selectivity ratio: 0.29
[8]
  GI50: 3.08 µM
  CC50: > 100 µM
[9]
  GI50: 3.42 µM
  LC50: 36.3 µM
[10]
  GI50: 1.98 µM
  LC50 (concentration causing 50% net cell kill): 7.96 µM
[11]
  GI50: 2.24 µM
  LC50: 17 µM
[12]
  GI50: 1.73 µM
  LC50 (lethal concentration, 50% net cell kill): 8.26 µM
[13]
  GI50: 4.88 µM
  CC50: 44.8 µM
[14]
  GI50: 2.04 µM
  LC50: 9.7 µM
[15]
  GI50: 2.51 µM
  LC50: 31.2 µM
[16]
  GI50: 3.64 µM
  LC50: > 100 µM
[17]
  GI50: 1.96 µM
  LC50: 9.33 µM
[18]
  LC50: 4.1 µM
[19]
  GI50: 2.04 µM
  LC50: 28.8 µM
[20]
  GI50: 3.2 µM
  LC50: 59 µM
[21]
  GI50: 3.34 µM
  LC50: > 100 µM
[22]
  GI50: 2.61 µM
  CC50: > 100 µM
[23]
  GI50: 2.54 µM
  LC50: 40.9 µM
[24]
  GI50: 2.14 µM
  LC50: 21.4 µM
[25]
  GI50: 2.13 µM
  CC50: 21.2 µM
[26]
  GI50: 2.67 µM
  LC50 (concentration giving 50% net cell kill): 48.1 µM
[27]
  GI50: 1.78 µM
  LC50: 7.48 µM
[28]
  GI50: 1.3 µM
  LC50: > 100 µM
[29]
  GI50: 2.58 µM
  LC50 (concentration causing 50% net cell kill): 30 µM
[30]
  GI50: 3.08 µM
  CC50: 44.9 µM

## COc1ccc(C(=O)/C=C/c2ccc(Cl)cc2)cc1S(=O)(=O)Nc1c(N)nc(SC)[nH]c1=O
[1]
  GI50: 1.63 µM
  LC50: 6.17 µM
[2]
  GI50: 2.69 µM
  LC50 (concentration giving 50% net cell kill): 36.1 µM
[3]
  GI50: 2.34 µM
  CC50: 52.9 µM
[4]
  GI50: 3.57 µM
  LC50 (concentration giving 50% net cell kill): > 100 µM
[5]
  GI50: 3.07 µM
  LC50 (concentration giving 50% net cell kill): 37.1 µM
[6]
  GI50: 2.57 µM
  LC50 (concentration killing 50% of cells): 30 µM
[7]
  selectivity ratio: 0.65
[8]
  GI50: 3.2 µM
  CC50: > 100 µM
[9]
  GI50: 3.58 µM
  LC50: 33.9 µM
[10]
  GI50: 1.6 µM
  LC50 (concentration causing 50% net cell kill): 6.67 µM
[11]
  GI50: 2.53 µM
  LC50: 32.8 µM
[12]
  GI50: 2.09 µM
  LC50 (lethal concentration, 50% net cell kill): 9.76 µM
[13]
  GI50: 2.33 µM
  CC50: 27.4 µM
[14]
  GI50: 1.94 µM
  LC50: 8 µM
[15]
  GI50: 1.81 µM
  LC50: 8.7 µM
[16]
  GI50: 40.1 µM
  LC50: > 100 µM
[17]
  GI50: 1.58 µM
  LC50: 6.16 µM
[18]
  LC50: 13 µM
[19]
  GI50: 2.38 µM
  LC50: 28 µM
[20]
  GI50: 2.45 µM
  LC50: 38.8 µM
[21]
  GI50: 2.66 µM
  LC50: > 100 µM
[22]
  GI50: 2.17 µM
  CC50: > 100 µM
[23]
  GI50: 2.53 µM
  LC50: 40.4 µM
[24]
  GI50: 2.59 µM
  LC50: 32.6 µM
[25]
  GI50: 2 µM
  CC50: 15.7 µM
[26]
  GI50: 3.25 µM
  LC50 (concentration giving 50% net cell kill): 80.2 µM
[27]
  GI50: 1.92 µM
  LC50: 6.5 µM
[28]
  GI50: 1.97 µM
  LC50: > 100 µM
[29]
  GI50: 2.49 µM
  LC50 (concentration causing 50% net cell kill): 29.1 µM
[30]
  GI50: 2.83 µM
  CC50: 38.2 µM
